{"source": "ChEMBL document CHEMBL2034911", "about": "“Carbazole alkaloids from the stems of Clausena lansium” (J Nat Prod, 2012)", "type_in_all_cases": "functional, cell-based", "key": {"PC-12 [1]": {"system": "PC-12", "test": "Neuroprotective activity in rat PC12 cells assessed as inhibition of SNP-induced cell death at 10 uM incubated 24 hrs post SNP-challenge for 24 hrs by MTT assay", "method_in_brief": "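PC12 cells were grown in DMEM with 5% FBS and 5% equine serum and seeded at 5000 cells/well for 24 h. Medium was switched to basic medium with 350 μM SNP for 24 h, with compound (DMSO stock, >1000-fold dilution) added at the same time, in triplicate. MTT was added for 4 h, formazan dissolved in DMSO, and A570 read. ANOVA with Newman–Keuls post hoc test.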"}, "PC-12 [2]": {"system": "PC-12", "test": "Neuroprotective activity in rat PC12 cells assessed as inhibition of amyloid beta(25 to 35)-induced cell death at 10 uM incubated 48 hrs […] by MTT assay", "method_in_brief": "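PC12 cells were grown in DMEM with 5% FBS and 5% equine serum and seeded at 5000 cells/well for 24 h. Basic medium with 15 μM Aβ25−35 was applied for 48 h, with compound (DMSO stock, >1000-fold dilution) co-added, in triplicate. Viability was measured by MTT (4 h), formazan dissolved in DMSO, and absorbance read at 570 nm. ANOVA/Newman–Keuls.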"}, "PC-12 [3]": {"system": "PC-12", "test": "Neuroprotective activity in rat PC12 cells assessed as inhibition of serum starvation-induced cell death after 24 hrs by MTT assay", "method_in_brief": "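Serum-withdrawal model: PC12 cells (5000/well) were pre-grown 24 h in DMEM with 5% FBS and 5% equine serum, then moved to plain DMEM. Compound (DMSO stock, >1000-fold dilution) was added at the same time, in triplicate, and cells were incubated 24 h at 37 °C, 5% CO2. MTT was added for 4 h, formazan dissolved in DMSO, and A570 read. ANOVA with Newman–Keuls test.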"}}, "note": "Calls of active or inactive are those of the source. The rule behind the calls is not given here.", "data": [{"smiles": "COc1c2c(cc3c1[nH]c1ccccc13)C(=O)O[C@@H]2[C@H](O)C(C)(C)O", "values": [{"measurement": "Activity", "setting": "PC-12 [1]", "result": "inactive"}, {"measurement": "Activity", "setting": "PC-12 [2]", "result": "inactive"}, {"measurement": "Activity", "setting": "PC-12 [3]", "result": "inactive"}]}, {"smiles": "COc1ccc2[nH]c3c4c(c(C=O)cc3c2c1)OC(C)(C)C=C4", "values": [{"measurement": "Activity", "setting": "PC-12 [1]", "result": "Active"}, {"measurement": "Activity", "setting": "PC-12 [2]", "result": "inactive"}, {"measurement": "Activity", "setting": "PC-12 [3]", "result": "inactive"}]}, {"smiles": "COc1ccc2[nH]c3ccc(C=O)cc3c2c1", "values": [{"measurement": "Activity", "setting": "PC-12 [1]", "result": "inactive"}, {"measurement": "Activity", "setting": "PC-12 [2]", "result": "inactive"}, {"measurement": "Activity", "setting": "PC-12 [3]", "result": "inactive"}]}, {"smiles": "COc1c2c(cc3c1[nH]c1ccccc13)C(=O)O[C@H](C(C)(C)O)[C@H]2O", "values": [{"measurement": "Activity", "setting": "PC-12 [1]", "result": "inactive"}, {"measurement": "Activity", "setting": "PC-12 [2]", "result": "inactive"}, {"measurement": "Activity", "setting": "PC-12 [3]", "result": "inactive"}]}, {"smiles": "COc1c2c(cc3c1[nH]c1ccccc13)[C@H]1O[C@@H](C2)C(C)(C)O1", "values": [{"measurement": "Activity", "setting": "PC-12 [1]", "result": "Active"}, {"measurement": "Activity", "setting": "PC-12 [2]", "result": "Active"}, {"measurement": "Activity", "setting": "PC-12 [3]", "result": "inactive"}]}, {"smiles": "COc1c2c(cc3c1[nH]c1ccccc13)C(=O)C[C@@H]2O", "values": [{"measurement": "Activity", "setting": "PC-12 [1]", "result": "inactive"}, {"measurement": "Activity", "setting": "PC-12 [2]", "result": "inactive"}, {"measurement": "Activity", "setting": "PC-12 [3]", "result": "inactive"}]}, {"smiles": "COC(=O)c1ccc2[nH]c3ccc(OC)cc3c2c1", "values": [{"measurement": "Activity", "setting": "PC-12 [1]", "result": "Active"}, {"measurement": "Activity", "setting": "PC-12 [2]", "result": "inactive"}, {"measurement": "Activity", "setting": "PC-12 [3]", "result": "inactive"}]}, {"smiles": "COc1cc(C=O)cc2c1[nH]c1ccccc12", "values": [{"measurement": "Activity", "setting": "PC-12 [1]", "result": "Active"}, {"measurement": "Activity", "setting": "PC-12 [2]", "result": "Active"}, {"measurement": "Activity", "setting": "PC-12 [3]", "result": "inactive"}]}, {"smiles": "COc1cc2c(cc1O)[nH]c1cc(O)c(C=O)cc12", "values": [{"measurement": "Activity", "setting": "PC-12 [1]", "result": "Active"}, {"measurement": "Activity", "setting": "PC-12 [2]", "result": "Active"}, {"measurement": "Activity", "setting": "PC-12 [3]", "result": "inactive"}]}, {"smiles": "O=Cc1ccc2[nH]c3ccccc3c2c1", "values": [{"measurement": "Activity", "setting": "PC-12 [1]", "result": "inactive"}, {"measurement": "Activity", "setting": "PC-12 [2]", "result": "inactive"}, {"measurement": "Activity", "setting": "PC-12 [3]", "result": "inactive"}]}, {"smiles": "COc1cc2c(cc1O)[nH]c1c(CC=C(C)C)c(O)c(C=O)cc12", "values": [{"measurement": "Activity", "setting": "PC-12 [1]", "result": "inactive"}, {"measurement": "Activity", "setting": "PC-12 [2]", "result": "Active"}, {"measurement": "Activity", "setting": "PC-12 [3]", "result": "inactive"}]}, {"smiles": "COc1ccc2[nH]c3cc(OC)c(C=O)cc3c2c1", "values": [{"measurement": "Activity", "setting": "PC-12 [1]", "result": "inactive"}, {"measurement": "Activity", "setting": "PC-12 [2]", "result": "inactive"}, {"measurement": "Activity", "setting": "PC-12 [3]", "result": "inactive"}]}, {"smiles": "COc1c2c(cc3c1[nH]c1ccccc13)[C@H]1O[C@@H]([C@H]2O)C(C)(C)O1", "values": [{"measurement": "Activity", "setting": "PC-12 [1]", "result": "inactive"}, {"measurement": "Activity", "setting": "PC-12 [2]", "result": "inactive"}, {"measurement": "Activity", "setting": "PC-12 [3]", "result": "inactive"}]}, {"smiles": "CC(C)=CCc1c(C=O)cc(O)c2[nH]c3ccccc3c12", "values": [{"measurement": "Activity", "setting": "PC-12 [1]", "result": "inactive"}, {"measurement": "Activity", "setting": "PC-12 [2]", "result": "inactive"}, {"measurement": "Activity", "setting": "PC-12 [3]", "result": "inactive"}]}, {"smiles": "COc1c2c(cc3c1[nH]c1ccccc13)C(=O)C(=C(C)C)C2", "values": [{"measurement": "Activity", "setting": "PC-12 [1]", "result": "inactive"}, {"measurement": "Activity", "setting": "PC-12 [2]", "result": "inactive"}, {"measurement": "Activity", "setting": "PC-12 [3]", "result": "inactive"}]}, {"smiles": "CC(C)=CCc1c(C=O)cc2c([nH]c3ccccc32)c1O", "values": [{"measurement": "Activity", "setting": "PC-12 [1]", "result": "inactive"}, {"measurement": "Activity", "setting": "PC-12 [2]", "result": "Active"}, {"measurement": "Activity", "setting": "PC-12 [3]", "result": "inactive"}]}, {"smiles": "COc1ccc2[nH]c3c(O)cc(C=O)cc3c2c1", "values": [{"measurement": "Activity", "setting": "PC-12 [1]", "result": "Active"}, {"measurement": "Activity", "setting": "PC-12 [2]", "result": "inactive"}, {"measurement": "Activity", "setting": "PC-12 [3]", "result": "inactive"}]}]}
